Converted amounts (≈) assume the structure as drawn.
Tests used:
[1] = target: T1, MecA (Staphylococcus aureus, UniProt Q7DHH4); experiment: Inhibition of bocillin FL binding to methicillin-resistant Staphylococcus aureus OC 3726 penicillin-binding protein 2a
T1 sequence (Q7DHH4 whole entry): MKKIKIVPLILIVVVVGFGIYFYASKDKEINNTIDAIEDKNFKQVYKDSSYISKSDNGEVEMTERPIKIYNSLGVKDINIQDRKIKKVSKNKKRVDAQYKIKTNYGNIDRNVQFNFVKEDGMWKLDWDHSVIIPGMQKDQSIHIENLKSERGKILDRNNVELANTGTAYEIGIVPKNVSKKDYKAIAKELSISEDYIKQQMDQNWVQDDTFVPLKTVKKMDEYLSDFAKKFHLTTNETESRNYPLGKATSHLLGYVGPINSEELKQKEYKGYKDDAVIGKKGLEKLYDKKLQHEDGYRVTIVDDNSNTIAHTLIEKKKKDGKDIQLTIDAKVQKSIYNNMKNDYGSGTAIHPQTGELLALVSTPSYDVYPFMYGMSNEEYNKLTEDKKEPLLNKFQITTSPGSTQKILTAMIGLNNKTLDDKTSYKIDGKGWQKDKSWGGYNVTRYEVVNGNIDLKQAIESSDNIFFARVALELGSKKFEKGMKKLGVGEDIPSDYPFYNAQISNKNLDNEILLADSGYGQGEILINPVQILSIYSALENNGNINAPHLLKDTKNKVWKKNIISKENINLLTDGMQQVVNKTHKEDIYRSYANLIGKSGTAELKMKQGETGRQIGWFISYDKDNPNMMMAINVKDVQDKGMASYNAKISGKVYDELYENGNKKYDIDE
Method in brief: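 OC 3726 membranes were first preincubated with 1 mg/ml clavulanic acid to saturate all PBPs except PBP2a. Drug was then added (0.16 μg/ml to 50 μg/ml), followed by Bocillin FL labeling and fluorescence imaging. IC50 is 50% inhibition of PBP2a labeling compared with the no-drug (0 μg/ml) sample.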

[2] = Inhibition of bocillin FL binding to Escherichia coli MC4100 penicillin-binding protein 3
Method in brief: (§1)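 Isolated E. coli MC4100 PBPs were competed with 10 drug concentrations from 0.016 μg/ml to 8 μg/ml, then labeled with Bocillin FL. Fluorescent PBP bands were imaged. IC50 is the concentration giving 50% inhibition of Bocillin FL binding to each PBP relative to a no-drug control.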

[3] = Inhibition of bocillin FL binding to Escherichia coli MC4100 penicillin-binding protein 1a
Method in brief: (§2)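 Isolated E. coli MC4100 PBPs; competition with drug at 10 concentrations, 0.016 μg/ml to 8 μg/ml, then Bocillin FL labeling. Gel bands visualized by imaging. IC50 is the concentration giving 50% inhibition of Bocillin FL binding relative to a no-drug control.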

[4] = Inhibition of bocillin FL binding to Escherichia coli MC4100 penicillin-binding protein 5; method in brief: as §1
[5] = Inhibition of bocillin FL binding to Escherichia coli MC4100 penicillin-binding protein 6; method in brief: as §1
[6] = Inhibition of bocillin FL binding to Escherichia coli MC4100 penicillin-binding protein 4; method in brief: as §1
[7] = target: T2, Cell shape peptidoglycan synthetase penicillin-binding protein 2 (Escherichia coli, UniProt Q2TL65); experiment: Inhibition of bocillin FL binding to Escherichia coli MC4100 penicillin-binding protein 2; method in brief: as §2
T2 sequence (Q2TL65 whole entry): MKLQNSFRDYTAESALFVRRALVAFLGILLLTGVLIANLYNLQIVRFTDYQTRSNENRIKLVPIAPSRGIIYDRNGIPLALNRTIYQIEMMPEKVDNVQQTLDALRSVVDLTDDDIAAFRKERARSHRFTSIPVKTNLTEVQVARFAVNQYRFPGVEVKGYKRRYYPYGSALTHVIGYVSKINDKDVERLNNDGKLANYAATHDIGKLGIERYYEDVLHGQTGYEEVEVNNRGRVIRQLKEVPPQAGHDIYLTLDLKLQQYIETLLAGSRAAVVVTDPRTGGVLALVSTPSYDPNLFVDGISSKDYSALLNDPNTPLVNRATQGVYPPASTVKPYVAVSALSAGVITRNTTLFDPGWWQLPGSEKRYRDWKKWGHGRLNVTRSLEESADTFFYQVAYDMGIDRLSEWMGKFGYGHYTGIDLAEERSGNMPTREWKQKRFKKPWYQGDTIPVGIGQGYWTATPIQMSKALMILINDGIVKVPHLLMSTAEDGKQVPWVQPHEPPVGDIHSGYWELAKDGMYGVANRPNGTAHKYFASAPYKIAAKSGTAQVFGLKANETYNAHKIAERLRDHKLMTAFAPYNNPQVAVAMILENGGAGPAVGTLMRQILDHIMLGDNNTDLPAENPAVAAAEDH

[8] = Inhibition of bocillin FL binding to Escherichia coli MC4100 penicillin-binding protein 1b; method in brief: as §1
[9] = test system: Staphylococcus aureus; experiment: Antibacterial activity against methicillin-resistant Staphylococcus aureus OC 3726 by CLSI method; format: functional
[10] = test system: Escherichia coli; experiment: Antibacterial activity against Escherichia coli MC4100 by CLSI method; format: functional
[11] = Inhibition of bocillin FL binding to Pseudomonas aeruginosa PAO1 penicillin-binding protein 4
Method in brief: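 P. aeruginosa PAO1 PBPs were isolated and competed with 10 drug concentrations from 0.06 μg/ml to 32 μg/ml before Bocillin FL labeling. Bands were detected by fluorescence imaging. IC50 was taken as 50% inhibition of Bocillin FL binding versus the no-drug sample.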

For `CO/N=C(\C(=O)N[C@@H]1C(=O)N2C(C(=O)O)=C(CSc3nc(=O)c(O)nn3C)CS[C@H]12)c1csc(N)n1` (stereo in doubt) [CEFTRIAXONE], the IC50 [1] was over 90.2 µM, the IC50 [2] was under 0.01 µg/mL and the IC50 [3] was 0.2 µg/mL (≈ 0.361 µM). The IC50 [4] was 6 µg/mL (≈ 10.8 µM), the IC50 [5] was over 8 µg/mL and the IC50 [6] was 0.4 µg/mL (≈ 0.721 µM). The IC50 [7] was 0.361 µM, the IC50 [8] was 0.5 µg/mL (≈ 0.902 µM) and the MIC [9] was over 64 µg/mL. The MIC [10] was 0.06 µg/mL (≈ 0.108 µM).
`CC(C)(O/N=C(\C(=O)N[C@@H]1C(=O)N2C(C(=O)[O-])=C(C[n+]3ccccc3)CS[C@H]12)c1csc(N)n1)C(=O)O` [CEFTAZIDIME] showed an IC50 [1] of over 91.5 µM, an IC50 [11] of 2 µg/mL (≈ 3.66 µM) and an IC50 [2] of 0.07 µg/mL (≈ 0.128 µM). For the same compound, the IC50 [3] was 1.1 µg/mL (≈ 2.01 µM), the IC50 [4] was over 4 µg/mL and the IC50 [5] was over 4 µg/mL. For the same compound, the IC50 [6] was over 4 µg/mL, the IC50 [7] was 7.32 µM and the IC50 [8] was 1.1 µg/mL (≈ 2.01 µM). It also gave an MIC [9] of over 128 µg/mL and an MIC [10] of 0.12 µg/mL (≈ 0.22 µM).
Work on `Nc1nc(/C(=N/O)C(=O)N[C@@H]2C(=O)N3C(C(=O)O)=C(/C=C4\CCN([C@@H]5CCNC5)C4=O)CS[C@H]23)ns1` [CEFTOBIPROLE] yielded an IC50 [1] of 1.68 µM, an IC50 [11] of 0.2 µg/mL (≈ 0.374 µM) and an IC50 [2] of 0.2 µg/mL (≈ 0.374 µM). For the same compound, the IC50 [3] was 0.3 µg/mL (≈ 0.561 µM), the IC50 [4] was over 8 µg/mL and the IC50 [5] was 3 µg/mL (≈ 5.61 µM). For the same compound, the IC50 [6] was 0.5 µg/mL (≈ 0.935 µM), the IC50 [7] was 0.374 µM and the IC50 [8] was 8 µg/mL (≈ 15 µM). It also gave an MIC [9] of 2 µg/mL (≈ 3.74 µM) and an MIC [10] of 0.03 µg/mL (≈ 0.0561 µM).

— ChEMBL document CHEMBL1157359, “Binding of ceftobiprole and comparators to the penicillin-binding proteins of Escherichia coli, Pseudomonas aeruginosa, Staphylococcus aureus, and Streptococcus pneumoniae” (Antimicrob Agents Chemother, 2007)
